Reference: article PMC3548047 (Nature, 2013)
Where a SMILES comes first, the peptide text is derived from it. The star is where a group is joined. Myristoyl = CCCCCCCCCCCCCC(=O)*

What was measured:
PKMζ = target: T1, PKMζ (Rattus norvegicus, UniProt P09217); test: LANCE TR-FRET in vitro kinase assay, purified PKMζ; type: biochemical
T1 sequence (P09217 1-409 isoform P09217-2): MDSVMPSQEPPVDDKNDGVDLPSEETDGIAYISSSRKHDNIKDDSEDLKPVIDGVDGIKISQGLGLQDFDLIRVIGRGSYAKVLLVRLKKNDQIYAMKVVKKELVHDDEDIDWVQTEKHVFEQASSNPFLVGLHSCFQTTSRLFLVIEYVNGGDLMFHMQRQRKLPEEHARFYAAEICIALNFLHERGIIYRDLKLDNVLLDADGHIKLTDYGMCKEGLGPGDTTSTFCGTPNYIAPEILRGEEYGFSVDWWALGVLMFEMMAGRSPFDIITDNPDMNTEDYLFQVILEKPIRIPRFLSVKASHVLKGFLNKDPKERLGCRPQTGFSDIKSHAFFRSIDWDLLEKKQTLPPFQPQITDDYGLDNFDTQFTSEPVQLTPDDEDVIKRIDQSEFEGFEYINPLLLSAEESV

PKCι = target: T2, PKCι (Rattus norvegicus, UniProt F1M7Y5); test: LANCE TR-FRET in vitro kinase assay, purified PKCι; type: biochemical
T2 sequence (F1M7Y5 1-596): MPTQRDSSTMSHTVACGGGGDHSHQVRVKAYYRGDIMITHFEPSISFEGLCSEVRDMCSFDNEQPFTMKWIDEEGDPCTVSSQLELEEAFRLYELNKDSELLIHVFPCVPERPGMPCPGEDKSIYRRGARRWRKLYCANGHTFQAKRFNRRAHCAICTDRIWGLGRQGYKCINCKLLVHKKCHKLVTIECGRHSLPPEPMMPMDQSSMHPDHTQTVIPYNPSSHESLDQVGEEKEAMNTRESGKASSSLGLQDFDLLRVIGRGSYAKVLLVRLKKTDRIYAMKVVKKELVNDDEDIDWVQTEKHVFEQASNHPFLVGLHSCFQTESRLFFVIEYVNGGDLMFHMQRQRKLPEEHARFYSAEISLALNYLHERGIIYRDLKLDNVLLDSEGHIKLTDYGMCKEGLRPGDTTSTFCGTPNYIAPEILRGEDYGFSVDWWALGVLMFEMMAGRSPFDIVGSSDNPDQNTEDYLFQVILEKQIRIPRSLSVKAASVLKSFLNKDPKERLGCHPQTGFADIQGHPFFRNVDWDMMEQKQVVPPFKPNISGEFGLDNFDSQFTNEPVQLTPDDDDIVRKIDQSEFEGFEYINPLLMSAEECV

PKCζ = target: T3, PKCζ (Rattus norvegicus, UniProt P09217); test: LANCE TR-FRET in vitro kinase assay, purified PKCζ; type: biochemical
T3 sequence (P09217 1-592): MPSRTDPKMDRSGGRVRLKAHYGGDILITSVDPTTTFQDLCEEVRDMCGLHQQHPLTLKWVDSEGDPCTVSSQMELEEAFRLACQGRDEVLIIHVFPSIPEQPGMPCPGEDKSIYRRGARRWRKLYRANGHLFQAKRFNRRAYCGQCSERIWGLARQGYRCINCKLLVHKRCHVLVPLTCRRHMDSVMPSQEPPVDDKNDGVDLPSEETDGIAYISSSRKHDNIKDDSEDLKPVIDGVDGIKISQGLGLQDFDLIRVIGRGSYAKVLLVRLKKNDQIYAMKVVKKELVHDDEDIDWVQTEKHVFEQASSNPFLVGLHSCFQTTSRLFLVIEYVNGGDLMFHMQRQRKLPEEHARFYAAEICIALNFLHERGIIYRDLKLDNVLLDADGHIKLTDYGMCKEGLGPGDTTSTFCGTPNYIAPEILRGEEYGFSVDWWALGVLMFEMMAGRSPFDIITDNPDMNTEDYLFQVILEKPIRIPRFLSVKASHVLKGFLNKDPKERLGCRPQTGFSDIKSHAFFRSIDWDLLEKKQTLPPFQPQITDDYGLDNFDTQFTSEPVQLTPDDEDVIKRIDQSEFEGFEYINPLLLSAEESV

[1] = test system: cocaine reward memory in rats; conditions: ZIP injection into the NAc; cited from earlier work
[2] = test system: Prkcz−/− mice (cocaine reward memory); type: in vivo; conditions: ZIP 10 nmol/µl, 1 µl per side into NAc
How it was run: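 Two-chamber CPP with 20-min conditioning sessions; saline or cocaine 10 mg/kg i.p., counterbalanced. Bilateral cannulae placed in the NAc (1.40 mm anterior, ±1.0 mm lateral, −3.8 mm ventral) under ketamine/xylazine, with one week of recovery. ZIP at 10 mM in 0.9% saline, or saline, via injectors 0.7 mm past the guides, left 1 min. Index: cocaine-side time on test minus preconditioning time. Mice with placements outside the NAc (Nissl) and Grubbs outliers excluded.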

[3] = test system: object location memory in rats; conditions: ZIP bilaterally into the hippocampus; cited from earlier work
fear memory in rats = conditions: ZIP administration into the amygdala; cited from earlier work
[4] = test system: Prkcz−/− mice (drug reward memory); test: Cocaine conditioned place preference, non-cannulated Prkcz−/− mice; type: in vivo; conditions: cocaine 10 mg/kg i.p.; male mice; t=0.153, P=0.88

SMILES	Ki (PKMζ)	inhibition of PKMζ, PKCι and PKCζ compared (Ki), in words (PKMζ; in vitro kinase assay, PKMζ)	Ki (PKCι)	Ki (PKCζ)	further results
COc1ccc2c(c[n+](C)c3c4cc5c(cc4ccc23)OCO5)c1OC [Chelerythrine, chelerythrine]	76 µM	–	–	–	inhibition of PKMζ with DTT, in words (PKMζ; 1 mM DTT included): lost all inhibitory activity; appearance in the presence of DTT (PKMζ; 1 mM DTT present): changed color; inhibition of PKMζ without DTT, in words (PKMζ; assayed without dithiothreitol (DTT)): weak inhibitor of PKMζ
CCCCCCCCCCCCCC(=O)N[C@@H](CCCNC(=N)N)C(=O)N[C@@H](CC(C)C)C(=O)N[C@@H](Cc1ccc(O)cc1)C(=O)N[C@@H](CCCNC(=N)N)C(=O)N[C@@H](CCCCN)C(=O)N[C@@H](CCCNC(=N)N)C(=O)N[C@H](C(=O)N[C@@H](Cc1c[nH]c2ccccc12)C(=O)N[C@@H](CCCNC(=N)N)C(=O)N[C@@H](CO)C(=O)N[C@@H](C)C(=O)NCC(=O)N[C@@H](CCCNC(=N)N)C(=O)O)[C@@H](C)CC [Scrambled ZIP] (Myristoyl-RLYRKRIWRSAGR-OH; N-terminus and C-terminus assumed)	15.4 µM	inhibited PKMζ, PKCι and PKCζ with similar Ki values	4.92 µM	5.51 µM	–
CCCCCCCCCCCCCC(=O)N[C@@H](CO)C(=O)N[C@H](C(=O)N[C@@H](Cc1ccc(O)cc1)C(=O)N[C@@H](CCCNC(=N)N)C(=O)N[C@@H](CCCNC(=N)N)C(=O)NCC(=O)N[C@@H](C)C(=O)N[C@@H](CCCNC(=N)N)C(=O)N[C@@H](CCCNC(=N)N)C(=O)N[C@@H](Cc1c[nH]c2ccccc12)C(=O)N[C@@H](CCCNC(=N)N)C(=O)N[C@@H](CCCCN)C(=O)N[C@@H](CC(C)C)C(=O)O)[C@@H](C)CC [ZIP, myristoylated zeta inhibitory peptide] (Myristoyl-SIYRRGARRWRKL-OH; C-terminus assumed)	2.11 µM	inhibited PKMζ, PKCι and PKCζ with similar Ki values	1.43 µM	1.7 µM	cocaine reward memory, in words [1]: can erase cocaine reward memory; t statistic for ZIP versus saline, cocaine CPP [2]: 2.258; difference in Ki values between ZIP and scrambled ZIP (PKMζ; PKMζ, in vitro kinase assay): 7.3 -fold; object location memory performance, in words [3]: impaired; performance in cued fear conditioning, in words (fear memory in rats): impaired
COC(=O)[C@H]1[C@@H](OC(=O)c2ccccc2)C[C@@H]2CC[C@H]1N2C [cocaine]	–	–	–	–	cocaine CPP index, Prkcz−/− versus wild-type, in words [4]: no genotype difference in the cocaine CPP index
